Source: ChEMBL document CHEMBL1127524, “Nitrobenzyl phosphorodiamidates as potential hypoxia-selective alkylating agents” (1994)

How the values were obtained:
[1] = system: HT-29; experiment: Cytotoxicity of compound was evaluated against HT-29 cells under aerobic conditions.; format: functional, Homo sapiens
Summary of the method: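 Human colon carcinoma HT-29 cells (α-MEM, 10% FBS), exponential growth, suspended at 1-2 × 10^5 cells/mL in glass vials; 4 h drug exposure gassed with 97% air/3% CO2; drug from DMSO, controls 1% DMSO; washed, plated, 14-day clonogenic colonies (>50 cells) counted; survival vs untreated; duplicates; IC90 from log-linear portion of survival curve.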

[2] = system: HT-29; experiment: Cytotoxicity of compound was evaluated against HT-29 cells under hypoxic conditions.; format: functional, Homo sapiens
Summary of the method: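 HT-29 cells at 1-2 × 10^7 cells/mL deoxygenated 10 min at 37 °C in gas-tight syringe, injected into medium degassed 3 h with 97% N2/3% CO2; 4 h exposure under continuous N2/CO2 gassing, run alongside aerobic arm with same drug stock; 1% DMSO controls; 14-day colony formation (>50 cells); survival vs untreated; duplicates; IC90 from log-linear survival curve.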

SMILES | LC90 [1] | LC90 [2]
CC(OP(=O)(N(CCCl)CCCl)N(CCCl)CCCl)c1ccc([N+](=O)[O-])cc1 (stereo not given) | >2000 µM | 22 µM
O=[N+]([O-])c1ccc(COP(=O)(N(CCCl)CCCl)N(CCCl)CCCl)cc1 | 109 µM | 55 µM
CN(C)CCCOC(=O)CC(OP(=O)(N(CCCl)CCCl)N(CCCl)CCCl)c1ccc([N+](=O)[O-])cc1 (stereo not given) | 95 µM | 50 µM
CCOC(=O)CC(OP(=O)(N(CCCl)CCCl)N(CCCl)CCCl)c1ccc([N+](=O)[O-])cc1 (stereo not given) | 106 µM | 13 µM
CN(C)CCOC(=O)CC(OP(=O)(N(CCCl)CCCl)N(CCCl)CCCl)c1ccc([N+](=O)[O-])cc1 (stereo not given) | 55 µM | 34 µM
